Source: PubChem BioAssay (several laboratories)
An excerpt weighted towards active compounds, which were near 3.6% of everything screened.
Yeast growth inh: chemicals that inhibit yeast BB579 growth in restrictive medium (lifespan-shortening candidates); hit rate 0.51% among 140,000; AID 804; inhibition, % at 10 µM; S. cerevisiae BB579 growth, OD615, 48 h;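 active means inhibition above a set limit, 3 SD over the mean compound inhibition, cut at about 44% in these data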
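Test system: Saccharomyces cerevisiae DeaD strain BB579, replicative lifespan model yeast | Buffer or medium: Restrictive CSMM-D medium | Doses: One dose, 10 µM compound with 0.25% DMSO | Incubation: 48 h exposure, 30 °C | Detection: Culture absorbance at 615 nm | Control set: Amphotericin B at 10 µg/mL as positive control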
Yeast lifespan up: extends the lifespan of yeast; hit rate 0.68% among 130,000; S. cerevisiae growth with nicotinamide, OD615; deaD strain in restrictive glucose medium; inhibition of the nicotinamide effect, % at 10 µM; AID 775;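 active means inhibition above a set limit, placed 3 SD over the median of all compounds, cut at about 26% in these data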
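Assay system: DeaD-strain S. cerevisiae. Medium: CSMM-D glucose medium, restrictive. Reagent: nicotinamide, 1.5 mM, co-present with compound. Compound: 10 µM single point, 0.25% DMSO. Schedule: culture preincubation 4 h, compound exposure 48 h, both 30 °C. Detection: absorbance at 615 nm.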
Phagocytosis inh: inhibitors of macrophage phagocytosis. J774A.1 macrophage IgG-bead phagocytosis, imaging. inhibition, % at 5 µM. hit rate 0.07% among 110,000. AID 1029;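 active means inhibition above the mean of the plate negative controls plus 5 SD, cut at about 13% in these data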;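 further: phagocytic index as fraction of beads internalized from green versus red external bead signal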
Measles CPE: protection of cells from measles virus; Measles virus-infected cells, CPE protection, absorbance; protection (pct of control), % at 4 µM; hit rate 1.5% among 140,000; in the data active means protection mostly above about 24%, no sharp cut-off; inactive means mostly below about 26%
RAM network inh: yeast RAM network inhibition. inhibition, % at 50 µM. AID 868. S. cerevisiae dse1pr::URA3 reporter, 5-FOA growth OD615, 2 d; analog-sensitive cbk1-as2 kinase mutant strain. hit rate 1.8% among 190,000;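 active means inhibition above a set limit, 3 SD over mean compound inhibition, cut at about 8.4% in these data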;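 further: inhibition rescues growth on 5-FOA so higher OD means more RAM inhibition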
Numbers stand for hits.

Cc1ccc(/C=N/NC(=O)c2ccccn2)s1 was read as Yeast growth inh inactive, Yeast lifespan up inactive, Phagocytosis inh inactive, Measles CPE inactive and RAM network inh inactive.
Screening COc1cccc(NC(=O)COC(=O)c2nc3nccc(C)n3n2)c1 returned Yeast growth inh inactive, Yeast lifespan up inactive, Measles CPE 76 and RAM network inh inactive.
For Cc1ccc2nc(NC(=O)C3=NN(c4ccccc4)C(=O)CC3)sc2c1 the results were Yeast growth inh inactive, Yeast lifespan up inactive, Phagocytosis inh inactive, Measles CPE inactive and RAM network inh inactive.
CS(=O)(=O)Oc1ccc(Br)cc1/C=C1/N=C(c2ccco2)OC1=O was read as Yeast growth inh inactive, Yeast lifespan up 49, Phagocytosis inh inactive, Measles CPE inactive and RAM network inh inactive.
Screening CC1(C)Cc2c(c(-c3ccccc3Cl)[nH]c(=O)c2C#N)CO1 returned Yeast growth inh inactive, Yeast lifespan up inactive, Phagocytosis inh inactive, Measles CPE 28 and RAM network inh inactive.
Screening O=C(Nc1ccccc1)NC1CCCCC1 returned Yeast growth inh inactive, Yeast lifespan up 42, Phagocytosis inh inactive, Measles CPE inactive and RAM network inh inactive.
`CCCSc1nc2c(cnn2-c2ccc(C)c(C)c2)c(=O)[nH]1` gave Yeast growth inh inactive, Yeast lifespan up inactive, Phagocytosis inh inactive, Measles CPE inactive and RAM network inh inactive.
COC(=O)c1sc2ccccc2c1C(=O)OC was read as Yeast growth inh inactive, Yeast lifespan up inactive, Measles CPE inactive and RAM network inh inactive.
O=C1/C(=C\c2ccc(Br)o2)SC(=Nc2ccccc2)N1c1ccccc1 was read as Yeast growth inh inactive, Yeast lifespan up inactive, Measles CPE inactive and RAM network inh 11.
`CC(C)Sc1nsc2nc(=O)c(/C=C3\C=Nc4ccccc43)c(N)n12` gave RAM network inh inactive.
Screening O=C1CSC(=S)N1Cc1cccnc1 returned Yeast growth inh inactive, Yeast lifespan up inactive, Phagocytosis inh inactive, Measles CPE inactive and RAM network inh inactive.
COCCN1C(=O)c2cc(C(=O)Nc3ccc(C)c(F)c3)ccc2C1Nc1ccc(C)c(F)c1 (stereo not given) was read as Yeast growth inh inactive, Yeast lifespan up inactive, Measles CPE inactive and RAM network inh inactive.
`Cc1ccc(-c2noc(CSc3nnc(Cc4ccccc4)n3-c3ccc(Cl)cc3)n2)cc1` gave Yeast growth inh inactive, Yeast lifespan up inactive, Phagocytosis inh inactive, Measles CPE inactive and RAM network inh 8.5.
O=C1C=C(c2ccccc2)OC(=O)C1C(=O)c1ccccc1 (stereo not given) was read as Yeast growth inh inactive, Measles CPE 27.2 and RAM network inh inactive.
`Oc1c(Cl)cc(Cl)cc1C=Nc1ccccc1N1CCCC1` gave Yeast growth inh inactive, Yeast lifespan up 28, Phagocytosis inh inactive, Measles CPE inactive and RAM network inh inactive.
`Cn1ncc(Cl)c1C(=O)Nc1ccc(Cl)cn1` gave Yeast growth inh inactive, Measles CPE 28 and RAM network inh inactive.
`N=C1/C(=C/c2cccn2-c2ccc([N+](=O)[O-])cc2)C(=O)N=C2SC=CN12` gave Yeast growth inh inactive, Yeast lifespan up inactive, Phagocytosis inh inactive, Measles CPE inactive and RAM network inh 10.
Cc1ccc(/C=C/c2nc3ccccc3c(=O)n2CCc2ccccc2)cc1 was read as Yeast growth inh inactive, Yeast lifespan up inactive, Phagocytosis inh inactive, Measles CPE 61 and RAM network inh 10.
Screening CC(C)(C)NC(=O)CSc1nc2ccc(NC(=O)CSc3nnc(N)s3)cc2s1 returned Yeast growth inh inactive, Yeast lifespan up inactive, Phagocytosis inh inactive, Measles CPE inactive and RAM network inh inactive.
Screening O=C(NNCC(O)COc1ccccc1)c1ccccc1 (stereo not given) returned Yeast growth inh inactive, Yeast lifespan up inactive, Phagocytosis inh inactive, Measles CPE 49.0 and RAM network inh inactive.
`CCc1c(C)sc(NC(=O)c2ccco2)c1C(=O)N1CCCCC1` gave Yeast growth inh inactive, Yeast lifespan up inactive, Phagocytosis inh inactive, Measles CPE 38 and RAM network inh inactive.
`O=C(CN(Cc1ccccc1)C(=O)CSc1nnc(COc2ccccc2)o1)NC1CCCC1` gave Yeast growth inh inactive, Measles CPE inactive and RAM network inh 8.6.
`COc1ccc(C(=O)COC(=O)c2cc(S(=O)(=O)NCc3ccccc3)ccc2O)cc1` gave RAM network inh 9.1.
Screening Nc1nnc(SCc2nnc(-c3ccccc3)o2)s1 returned RAM network inh inactive.
